# Several values for one entry are separate records, joined by “and”; a condition that tells them apart may be missing. Equal entries are not always repeated.
# Key:
# [1] = tested on: Mus musculus; assay: In vivo antitumor efficacy in nude mice by injecting a dose of 25 mg/kg, as HCl salt in saline solution, perorally and the duration of action was reported; format: ADME, organism-based; parameters: dose 25 mg/kg, route oral; details: po
# [2] = (§1) Maximal plasma concentration in nude mice after 25 mg/kg oral dose; format: ADME, organism-based; parameters: dose 25 mg/kg, route oral; details: mouse
# [3] = target: T1, Protein farnesyltransferase (Homo sapiens, UniProt P49354+P49356); assay: In vitro inhibition of farnesyltransferase farnesylation of the H-ras oncogene; format: protein-complex assay
# [4] = In vivo antitumor efficacy in nude mice by injecting a dose of 25 mg/kg, as HCl salt in saline solution, iv and the total drug exposure was determined. (0-4 hr); format: ADME, organism-based; parameters: time < 4 hr, dose 25 mg/kg, route intravenous; details: mouse
# [5] = target: T1, Protein farnesyltransferase; assay: Inhibition of Farnesyltransferase from Ras-CVLS or Ras-CVLL in Cos-7 monkey kidney cells; format: cell-based, Chlorocebus aethiops
# [6] = In vivo antitumor efficacy in nude mice by injecting a dose of 25 mg/kg, as HCl salt in saline solution, perorally and the total drug exposure was determined (0-4 hr); format: ADME, organism-based; parameters: time < 4 hr, dose 25 mg/kg, route oral; details: mouse, po
# [7] = Oral bioavailability in mouse (nude) (dose of 25 mg/kg); format: ADME, organism-based; details: in vivo
# Outline: (§2)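 Serum pharmacokinetics in nude mice or cynomolgus monkeys after oral (po) or iv dosing. Compounds were given as hydrochloride salts in 20% HPβCD unless otherwise noted. Other formulations were the hydrochloride salt in saline, the micronized free base in 20% HPβCD or corn oil (po) with saline for iv, or the hydrochloride salt in 0.4% methyl cellulose (po).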
# [8] = In vivo antitumor efficacy in nude mice by injecting a dose of 25 mg/kg, as HCl salt in saline solution, iv and the serum half-life was determined; format: ADME, organism-based; parameters: dose 25 mg/kg, route intravenous; details: mouse
# [9] = In vivo antitumor efficacy in cynomolgus monkeys by injecting a dose of 10 mg/kg, as HCl salt in saline solution, perorally and the total drug exposure was determined (0-8 hr); format: ADME, organism-based, Macaca fascicularis; parameters: time < 8 hr, dose 10 mg/kg, route oral; details: cynomolgus monkey, po; outline: as §2
# [10] = target: geranylgeranyltransferase type-I (Rattus norvegicus, UniProt P53610+Q04631); assay: Inhibition of rat Geranylgeranyl transferase (GGPT); format: protein-complex assay
# [11] = In vivo antitumor efficacy in nude mice 0-24 hr after intravenous dose of 25 mg/kg expressed as Area under the curve; format: ADME, organism-based; parameters: time < 24 hr, dose 25 mg/kg, route intravenous; details: mouse; outline: as §2
# [12] = tested on: Mus musculus; assay: In vivo antitumor efficacy after peroral dose of 25 mg/kg in mice expressed as duration for which compound was present above IC50; format: ADME, organism-based; parameters: dose 25 mg/kg, route oral; details: po; outline: as §2
# [13] = as §1; format: ADME, organism-based; parameters: dose 25 mg/kg, route oral; details: mouse; outline: as §2; remark: listed apart in the source
# [14] = In vivo antitumor efficacy expressed as maximum plasma concentration 0.4 hr after a peroral dose of 25 mg/kg in cynomolgus monkeys; format: ADME, organism-based, Macaca fascicularis; parameters: dose 25 mg/kg, route oral; details: cynomolgus monkey, po; outline: as §2
# [15] = tested on: Cynomolgus monkey; assay: In vivo antitumor efficacy after peroral dose of 10 mg/kg in cynomolgus monkeys expressed as duration for which compound was present above IC50; format: ADME, organism-based, Macaca fascicularis; parameters: dose 10 mg/kg, route oral; details: po; outline: as §2
# [16] = In vivo antitumor efficacy in nude mice 0-24 hr after peroral dose of 25 mg/kg expressed as Area under the curve; format: ADME, organism-based; parameters: time < 24 hr, dose 25 mg/kg, route oral; details: nude, mouse, po; outline: as §2
# [17] = In vivo antitumor efficacy in nude mice by injecting a dose of 25 mg/kg iv and serum half-life was determined; format: ADME, organism-based; parameters: dose 25 mg/kg, route intravenous; details: mouse; outline: as §2
# [18] = In vivo antitumor efficacy in nude mice by injecting a dose of 25 mg/kg, as HCl salt in saline solution, perorally and the total drug exposure was determined (0-24hr); format: ADME, organism-based; parameters: time < 24 hr, dose 25 mg/kg, route oral; details: mouse, po
# [19] = Oral bioavailability in mouse (nude) (dose 25 mg/kg i.v.); format: ADME, organism-based; details: in vivo
# [20] = tested on: Cynomolgus monkey; assay: (§3) In vivo antitumor efficacy in cynomolgus monkeys by injecting a dose of 25 mg/kg, as HCl salt in saline solution, iv and the serum half-life was determined; format: ADME, organism-based, Macaca fascicularis; parameters: dose 25 mg/kg, route intravenous; details: in vivo; outline: as §2
# [21] = as §3; format: ADME, organism-based, Macaca fascicularis; parameters: dose 25 mg/kg, route intravenous; details: cynomolgus monkey, serum; outline: as §2
# [22] = tested on: Cynomolgus monkey; assay: (§4) In vivo antitumor efficacy in cynomolgus monkeys by injecting a dose of 25 mg/kg, as the micronised free base in corn oil, perorally and the total drug exposure was determined (0-8 hr); format: ADME, organism-based, Macaca fascicularis; parameters: time < 8 hr, dose 25 mg/kg, route oral; details: po, 8 h; outline: as §2
# [23] = as §4; format: ADME, organism-based, Macaca fascicularis; parameters: time < 8 hr, dose 25 mg/kg, route oral; details: cynomolgus monkey, po; outline: as §2
# [24] = Bioavailability in cynomolgus monkey (dose 25 mg/kg i.v.); format: ADME, organism-based, Macaca fascicularis; details: in vivo, iv; outline: as §2
# [25] = tested on: Cynomolgus monkey; assay: In vivo antitumor efficacy in cynomolgus monkeys by injecting a dose of 25 mg/kg, as HCl salt in saline solution, perorally and the maximum drug concentration was determined; format: ADME, organism-based, Macaca fascicularis; parameters: dose 25 mg/kg, route oral; details: po; outline: as §2
# [26] = In vivo antitumor efficacy in cynomolgus monkeys by injecting a dose of 25 mg/kg, as HCl salt in saline solution, iv and the total drug exposure was determined. (0-8 hr); format: ADME, organism-based, Macaca fascicularis; parameters: time < 8 hr, dose 25 mg/kg, route intravenous; details: cynomolgus monkey; outline: as §2
# [27] = In vivo antitumor efficacy in nude mice by injecting a dose of 25 mg/kg, as HCl salt in saline solution, iv and the total drug exposure was determined. (0-24hr); format: ADME, organism-based; parameters: time < 24 hr, dose 25 mg/kg, route intravenous; details: mouse
# [28] = In vivo antitumor efficacy peroral dose of 25 mg/kg expressed as duration for which compound was present above IC50; format: ADME, organism-based; parameters: dose 25 mg/kg, route oral; details: po; outline: as §2
# [29] = In vivo antitumor efficacy in cynomolgus monkeys 0-48 hr after peroral dose of 10 mg/kg expressed as Area under the curve; format: ADME, organism-based, Macaca fascicularis; parameters: time < 48 hr, dose 10 mg/kg, route oral; details: cynomolgus monkey, po; outline: as §2
# [30] = In vivo antitumor efficacy in cynomolgus monkeys 0-48 hr after iv dose of 5 mg/kg expressed as Area under the curve; format: ADME, organism-based, Macaca fascicularis; parameters: time < 48 hr, dose 5 mg/kg, route intravenous; details: cynomolgus monkey; outline: as §2
# [31] = Maximal plasma concentration in cynomolgus monkeys after 5 mg/kg oral dose; format: ADME, organism-based, Macaca fascicularis; parameters: dose 5 mg/kg, route oral; details: cynomolgus monkey; outline: as §2
# [32] = tested on: Cynomolgus monkey; assay: (§5) Maximal plasma concentration in cynomolgus monkeys after 10 mg/kg oral dose; format: ADME, organism-based, Macaca fascicularis; parameters: dose 10 mg/kg, route oral; details: in vivo; outline: as §2
# [33] = as §5; format: ADME, organism-based, Macaca fascicularis; parameters: dose 10 mg/kg, route oral; details: cynomolgus monkey, plasma; outline: as §2
# [34] = In vivo antitumor efficacy in nude mice after peroral dose of 10 mg/kg expressed as Area under the curve; format: ADME, organism-based; parameters: dose 10 mg/kg, route oral; details: mouse, po; outline: as §2
# [35] = In vivo antitumor efficacy in cynomolgus monkeys by injecting a dose of 5 mg/kg, as HCl salt in saline solution,i/v and the serum half-life was determined; format: ADME, organism-based, Macaca fascicularis; parameters: dose 5 mg/kg; details: cynomolgus monkey, iv; outline: as §2
# [36] = Bioavailability in cynomolgus monkey (dose 5 mg/kg i.v.); format: ADME, organism-based, Macaca fascicularis; details: in vivo, iv; outline: as §2
# [37] = In vivo antitumor efficacy in nude mice 0-24 hr after iv dose of 25 mg/kg expressed as Area under the curve; format: ADME, organism-based; parameters: time < 24 hr, dose 25 mg/kg, route intravenous; details: mouse; outline: as §2
# [38] = In vivo antitumor efficacy in cynomolgus monkeys 0-48 hr after peroral dose of 5 mg/kg expressed as Area under the curve; format: ADME, organism-based, Macaca fascicularis; parameters: time < 48 hr, dose 5 mg/kg, route oral; details: cynomolgus monkey, po; outline: as §2
# [39] = tested on: Mus musculus; assay: In vivo antitumor efficacy after peroral dose of 10 mg/kg in mice expressed as duration for which compound was present above IC50; format: ADME, organism-based; parameters: dose 10 mg/kg, route oral; details: po; outline: as §2
structure (smiles),measurement,setting,value
CN1CCC(CC(=O)N2CCN(C3c4ccc(Cl)cc4CCc4cccnc43)CC2)CC1 (configuration not stated),Time above IC50,[1],4 h
same,Cmax,[2],1400 nM
same,IC50,[3],1400 nM
same,AUC at 4 h,[4],4100 ng·h/mL
same,IC50,[5],930 nM
same,AUC at 4 h,[6],1300 ng·h/mL
same,bioavailability,[7],32%
same,half-life,[8],> 1 h
O=C(Cc1cc[n+]([O-])cc1)N1CCN([C@@H]2c3ccc(Cl)cc3CCc3cc(Br)cnc32)CC1,AUC at 8 h,[9],9100 ng·h/mL
same,IC50,[10],> 38000 nM
same,AUC at 24 h,[11],27100 ng·h/mL
same,Time above IC50,[12],7 h
same,Cmax,[13],25000 nM
same,Cmax,[14],1800 nM
same,Time above IC50,[15],12 h
same,AUC at 24 h,[16],31900 ng·h/mL
same,bioavailability,[7],100%
same,half-life,[17],1.18 h
O=C(Cc1cccnc1)N1CCN(C2c3ccc(Cl)cc3CCc3cccnc32)CC1 (configuration not stated),Time above IC50,[1],0.3 h
same,AUC at 24 h,[18],400 ng·h/mL
same,bioavailability,[19],36%
same,IC50,[10],> 46000 nM
same,Cmax,[2],3900 nM
same,T1/2,[20],1.5 h
same,half-life,[21],1.5 h
same,AUC,[22],1.07 uh ml-1
same,AUC at 8 h,[23],450 ng·h/mL
same,F,[24],1.4%
same,bioavailability,[24],2.2%
same,Cmax,[25],290 nM and 110 nM
same,half-life,[8],0.2 h
same,AUC at 8 h,[26],48600 ng·h/mL
same,AUC at 24 h,[27],1100 ng·h/mL
O=C(Cc1cc[n+]([O-])cc1)N1CCN(C2c3ccc(Cl)cc3CCc3cc(Br)cnc32)CC1 (configuration not stated),Time above IC50,[28],6 h
same,AUC at 48 h,[29],35600 ng·h/mL
same,IC50,[10],> 38000 nM
same,Time above IC50,[12],7 h
same,AUC at 48 h,[30],24400 ng·h/mL
same,Cmax,[31],1200 nM
same,Cmax,[32],3000 nM
same,Cmax,[33],5700 nM
same,Cmax,[13],10000 nM
same,AUC,[34],16700 ng·h/mL
same,half-life,[35],2.6 h
same,bioavailability,[36],38.5%
same,AUC at 24 h,[37],23400 ng·h/mL
same,Time above IC50,[15],24 h
same,AUC at 24 h,[16],19600 ng·h/mL
same,bioavailability,[7],84%
same,AUC at 48 h,[38],9400 ng·h/mL
same,Time above IC50,[39],24 h
same,half-life,[17],1.2 h

# From ChEMBL document CHEMBL1131493, “Inhibitors of farnesyl protein transferase. 4-Amido, 4-carbamoyl, and 4-carboxamido derivatives of 1-(8-chloro-6,11-dihydro-5H-benzo[5,6]- cyclohepta[1,2-b]pyridin-11-yl)piperazine and 1-(3-bromo-8-chloro-6,11- dihydro-5H-benzo[5,6]cyclohepta[1,2-b]pyridin-11-yl)piperazine” (J Med Chem, 1998)
